Compound activity from PubChem.
LYP act: increases human PTPN22 phosphatase activity; AID 697; 0.11% of 96,000 active; recombinant LYP, DiFMUP fluorescence; 0 = plate median, 100 = signal doubled; Q9Y2R2; activation, % at 2 µM;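 active = activation at 2 µM above a set limit, the mean plus 5 SD, cut at about 37% in these data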
Target sequence (Q9Y2R2 whole entry, looked up): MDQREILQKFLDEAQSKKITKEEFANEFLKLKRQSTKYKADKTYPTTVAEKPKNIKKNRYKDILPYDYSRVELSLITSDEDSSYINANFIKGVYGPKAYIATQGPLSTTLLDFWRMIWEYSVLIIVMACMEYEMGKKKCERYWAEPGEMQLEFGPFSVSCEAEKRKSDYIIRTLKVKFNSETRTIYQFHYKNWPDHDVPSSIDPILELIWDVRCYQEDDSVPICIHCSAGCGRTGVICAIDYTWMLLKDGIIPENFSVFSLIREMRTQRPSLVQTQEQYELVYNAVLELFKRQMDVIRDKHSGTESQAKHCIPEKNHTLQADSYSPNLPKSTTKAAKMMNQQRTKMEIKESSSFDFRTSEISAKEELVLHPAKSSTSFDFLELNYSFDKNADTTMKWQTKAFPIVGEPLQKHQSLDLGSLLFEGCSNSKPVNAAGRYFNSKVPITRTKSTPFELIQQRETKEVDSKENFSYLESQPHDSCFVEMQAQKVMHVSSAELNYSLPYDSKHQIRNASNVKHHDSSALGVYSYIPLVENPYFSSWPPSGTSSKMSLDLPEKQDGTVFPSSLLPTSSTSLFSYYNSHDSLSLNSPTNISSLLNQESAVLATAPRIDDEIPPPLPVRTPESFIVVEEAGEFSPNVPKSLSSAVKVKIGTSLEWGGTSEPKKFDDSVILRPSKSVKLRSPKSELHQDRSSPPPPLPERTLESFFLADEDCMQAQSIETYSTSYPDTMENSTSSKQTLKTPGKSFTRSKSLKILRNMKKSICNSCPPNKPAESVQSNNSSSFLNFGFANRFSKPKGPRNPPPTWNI
PTPN22 inh 2: inhibitors of human LYP (PTPN22) phosphatase | Q9Y2R2 | AID 640 | recombinant LYP catalytic domain, DiFMUP fluorescence | inhibition, % at 2 µM | 0.21% of 96,000 active;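 active = inhibition at 2 µM at or above a set limit, the screen mean plus 3 SD, cut at about 24% in these data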;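 note: 0% = DMSO with enzyme and 100% = enzyme fully blocked by orthovanadate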
FAK blocker: inhibitors of human focal adhesion kinase; inhibition, %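 (tested at 7 µM)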; Q05397; 0.84% of 97,000 active; AID 727; biochemical FAK kinase activity assay; in the data active = inhibition above about 19%;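 note: 0% = DMSO and 100% = reference compound high control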
Rev-RRE block: HIV Rev-RRE protein-RNA interaction inhibition | 0.79% of 97,000 active | P05866 | Rev peptide-RRE RNA binding, FRET | inhibition, % at 8 µM;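 active = inhibition above the screen-wide mean plus 3 SD, cut at about 35% in these data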;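 note: 0% = median DMSO wells and 100% = median Neomycin B control wells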
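Assay system: Rev peptide and RRE RNA, both fluorescently labelled; times: 5 min preincubation and 15 min binding, 25 °C; detection: FRET, ex 480 nm, em 540 and 671 nm; read-out basis: % inhibition from 671/540 nm acceptor-to-donor ratio, scaled between controls; benchmarks: DMSO low control, neomycin B high control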
* hit, by the source's call; [ ] = dose if it differs, or a comment. Hits are enriched below; roughly 1.8% of the tested compounds scored in any of these assays.

`O=C(O)COc1c(-c2ccccc2)oc2ccccc2c1=O` gave LYP act -5, PTPN22 inh 2 6, FAK blocker -4 and Rev-RRE block 6.
For N#CC1=C(N)SC(N)=C(C#N)C1c1cccc(Oc2ccccc2)c1 the results were LYP act -12, PTPN22 inh 2 17, FAK blocker 4 and Rev-RRE block 80*.
`Cc1cc(C)n2nc3nc4c(cc3c2n1)CCCC4` gave LYP act 3, PTPN22 inh 2 -4, FAK blocker 17 and Rev-RRE block 76*.
`O=C(O)C(=O)/C(=C\c1cccc2ccccc12)c1ccc2ccccc2n1` gave LYP act -5, PTPN22 inh 2 7, FAK blocker -2 and Rev-RRE block 89*[fluorescence artefact?].
`Cc1cc2c3c(c1C)C1(C(=O)N3C(C)(C)CC2C)C(C#N)=C(N)Oc2cc(O)ccc21` (centres undefined) gave LYP act -10, PTPN22 inh 2 11, FAK blocker -1 and Rev-RRE block 9.
For Cc1ccc(S(=O)(=O)N[C@H](C(=O)Oc2ccc3c(C(F)(F)F)cc(=O)oc3c2)c2ccccc2)cc1 the results were LYP act -13, PTPN22 inh 2 15, FAK blocker 5 and Rev-RRE block 58*.
Screening Cc1ccc(CNC(=O)CSc2nc3ccccc3c3nc(C)nn23)cc1 returned LYP act -4, PTPN22 inh 2 4, FAK blocker -1 and Rev-RRE block -4.
`O=C(N/N=C/c1ccncc1)c1cc([N+](=O)[O-])cc([N+](=O)[O-])c1O` gave LYP act -44, PTPN22 inh 2 46*, FAK blocker 4 and Rev-RRE block 5.
CC(=O)Nc1cccc(NC(=O)CCn2cnc3cc(C)c(C)cc32)c1 was read as LYP act -25, PTPN22 inh 2 25*, FAK blocker -2 and Rev-RRE block 2.
CC(C)(C)NC(=O)C12CCC(C)(c3nc4ccccc4nc31)C2(C)C (centres undefined) was read as LYP act 3, PTPN22 inh 2 0, FAK blocker -2 and Rev-RRE block 5.
COc1cc(OC)c(C2N(c3ccccn3)C(=O)C3CCCN32)cc1OC (centres undefined) was read as LYP act -5, PTPN22 inh 2 3, FAK blocker 1 and Rev-RRE block 2.
Screening O=c1oc2ccc3ccccc3c2cc1-c1nnc(-c2ccccc2)o1 returned LYP act 3, PTPN22 inh 2 -4, FAK blocker -5 and Rev-RRE block 6.
Screening Cc1ccnc(N/C=C(\C#N)c2nc(-c3cccc(Br)c3)cs2)c1 returned LYP act -16, PTPN22 inh 2 20, FAK blocker -1 and Rev-RRE block 136*[fluorescence artefact?].
For c1ccc(-c2cn3nc4c(nc3n2)CCCC4)cc1 the results were LYP act 2, PTPN22 inh 2 0, FAK blocker 6 and Rev-RRE block 48*.
For O=C(Cc1ncc(C(F)(F)F)cc1Cl)Nc1ccc(F)cc1 the results were LYP act -6, PTPN22 inh 2 9, FAK blocker -2 and Rev-RRE block 5.
Screening C=CCNc1ncnc2c1[nH]c1ccc(C)cc12 returned LYP act 2, PTPN22 inh 2 -3, FAK blocker 25* and Rev-RRE block 7.
`COc1ccc(N=Cc2nc(-c3ccco3)oc2O)cc1` gave LYP act 34, PTPN22 inh 2 -45, FAK blocker 2 and Rev-RRE block -2.
Screening COc1ccc(C2C(C(C)=O)=C(C)N=c3s/c(=C\c4cc(C)n(C)c4C)c(=O)n32)c(OC)c1 (centres undefined) returned LYP act -6, PTPN22 inh 2 4, FAK blocker -3 and Rev-RRE block 128*[fluorescence artefact?].
Cc1ccc(NC(=O)N(Cc2ccc3c(c2)OCO3)Cc2cc3cc4c(cc3[nH]c2=O)OCCO4)cc1 was read as LYP act -9, PTPN22 inh 2 7, FAK blocker -1 and Rev-RRE block 4.
`CCN(CC)c1ccc(C(=O)OCC(=O)NCC2CCCO2)cc1` (centres undefined) gave LYP act -3, PTPN22 inh 2 3, FAK blocker -1 and Rev-RRE block -6.
CCOC(=O)CCSc1nc(C)cc(C(F)(F)F)c1C#N was read as LYP act 10, PTPN22 inh 2 -10, FAK blocker 0 and Rev-RRE block 80*.
O=C(OCC(=O)N1CCN(C(=O)c2ccco2)CC1)c1sc2cc(F)ccc2c1Cl was read as LYP act -7, PTPN22 inh 2 5, FAK blocker -1 and Rev-RRE block 6.
`O=C(c1ccc([N+](=O)[O-])cc1)N(Cc1ccc(Br)cc1)N1C(=O)CCCC1=O` gave LYP act -3, PTPN22 inh 2 5, FAK blocker -2 and Rev-RRE block 11.
CC1(C)Cc2c(sc3ncn4nc(-c5ccco5)nc4c23)CO1 was read as LYP act 0, PTPN22 inh 2 -1, FAK blocker 33* and Rev-RRE block 3.
Screening Cc1sc(NC(=S)NC(=O)C(C)(C)C)c(C(N)=O)c1C returned LYP act 6, PTPN22 inh 2 -4, FAK blocker 6 and Rev-RRE block 4.
`CCOC(=O)c1c(C)[nH]c(C(=O)COC(=O)C(C)N2C(=O)C3CCCCC3C2=O)c1C` (centres undefined) gave LYP act -3, PTPN22 inh 2 0, FAK blocker -2 and Rev-RRE block 9.
`COc1ccc(C2C(=O)N(C3CCCCC3)CC(=O)N2C2CCCCC2)cc1` (centres undefined) gave LYP act -24, PTPN22 inh 2 25*, FAK blocker 0 and Rev-RRE block 9.
Screening CCOC(=O)c1c2c(n(C)c1C)C(=O)C(=O)c1ccc(Br)cc1-2 returned LYP act -7, PTPN22 inh 2 7, FAK blocker 40* and Rev-RRE block 4.
For CNC(=S)NNC(=O)c1cccn(Cc2cccc(Cl)c2)c1=O the results were LYP act -59, PTPN22 inh 2 60*, FAK blocker -1 and Rev-RRE block 4.
`CCn1nnnc1SCC(=O)NC1CCCC1` gave LYP act 2, PTPN22 inh 2 0, FAK blocker 1 and Rev-RRE block 10.
`O=C(Nc1ccnc(-c2cccnc2)n1)c1cccc(Cl)c1Cl` gave LYP act -12, PTPN22 inh 2 14, FAK blocker 15 and Rev-RRE block 1.
Screening Cn1c(N)c(C#N)c2c(c1=S)CSC(C)(C)C2 returned LYP act -6, PTPN22 inh 2 5, FAK blocker -6 and Rev-RRE block 40*.
For CN(C)c1ccc(/C=c2\sc3nc(-c4ccccc4)nn3c2=O)cc1 the results were LYP act -7, PTPN22 inh 2 5, FAK blocker -4 and Rev-RRE block 75*.
Screening CCCc1nc(SCC(=O)Nc2cc(C)on2)c2ccccc2n1 returned LYP act 7, PTPN22 inh 2 -10, FAK blocker 17 and Rev-RRE block -2.
`CCN1CC=C2C(C1)C(c1ccc(Cl)s1)C(C#N)=C(N)C2(C#N)C#N` (centres undefined) gave LYP act 2, PTPN22 inh 2 -5, FAK blocker -8 and Rev-RRE block 87*[fluorescence artefact?].
O=C(Nc1ccc(F)cc1)N(Cc1ccco1)Cc1cc2cc3c(cc2[nH]c1=O)OCO3 was read as LYP act -1, PTPN22 inh 2 -3, FAK blocker 0 and Rev-RRE block 37*.
For CCN(CC)CCNc1ncnc2c1sc1nc(N3CCOCC3)c3c(c12)CC(C)(C)SC3 the results were LYP act 2, PTPN22 inh 2 0, FAK blocker -1 and Rev-RRE block 3.
